# SF-1 act: activates the human nuclear receptor SF-1; CHO-K1 Gal4-SF-1 LBD luciferase reporter; % increase over DMSO SF-1-specific signal; AID 522; activation, % at 10 µM; Q13285; hit rate 1.9% among 65,000;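 active means activation above the mean activation of all tested compounds plus 3 SD, cut at about 50% in these data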
#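 Test system: CHO-K1 cells with Gal4–hSF-1 LBD chimera plus Gal4-driven luciferase; Input: 4,000 cells/well; Compound: 10 µM only; Times: 20 h compound treatment, 37 °C; Measured by: steady-glow luciferase luminescence, read after 15 min reagent incubation; Measure: percent activation versus DMSO; Control set: DMSO and mock-transfected background; Replicates: one test per compound.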
# ERa SRC1 pot: ER-alpha (human) coactivator binding potentiation. TR-FRET ERalpha-LBD/SRC-Cy5 coactivator binding, 2 h; 100 = basal binding, no effect. coactivator binding (% of control), % at 25.6 µM. hit rate 1.3% among 86,000; in the data active means activity above about 200%;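 further: binding measured in presence of low estradiol as agonist stimulus; 0% = peptide alone without receptor and 100% = receptor with peptide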
# PTK2B oligo ant: antagonists of human Pyk2 oligomerization | Q14289 | Q293 cells, Pyk2 FERM NanoBiT luminescence; stronger effect = lower value | z-score (the deposit names both 25 µM and 10 µM) | hit rate 0.83% among 99,000 | AID 1347419;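 active means Z-score of -3 or lower, scaled per plate to the spread of control and sample wells; inactive means z-score above -3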;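 further: negative z-score means lost luminescence so less FERM oligomerization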
# ERb SRC1 inh: ER-beta (human) coactivator binding inhibition. TR-FRET ER-beta LBD / SRC1-Cy5 peptide binding; receptor agonist-loaded with 1 µM estradiol. inhibition, % at 25.6 µM. hit rate 1.3% among 86,000;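 active means compounds whose percent inhibition of the receptor-coactivator binding signal exceeds about 50% in the single-dose screen, limit read from the data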;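 further: 0% = receptor plus peptide wells without compound and 100% = peptide-only wells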
# ERa SRC1 inh: ER-alpha (human) coactivator binding inhibition. hit rate 1.7% among 86,000. AID 629. inhibition, % at 25.6 µM. P03372. TR-FRET ER-alpha LBD / SRC-1 peptide, estradiol-bound; in the data active means inhibition above about 50%;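 further: 0% = receptor plus peptide control and 100% = peptide only without receptor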
# RORA act: activators of human nuclear receptor RORA; P35398; CHO-K1 Gal4-RORA LBD luciferase reporter, luminescence; percent increase over mock-subtracted basal signal; activation, % at 10 µM; hit rate 1.5% among 65,000; AID 560;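 active means activation above the mean of all tested compounds plus 3 SD, cut at about 49% in these data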;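 further: 0% = DMSO-treated RORA cells and 100% = added signal equal to DMSO minus mock-transfected cells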
# * = called active by the depositor; x = no result given; [ ] = dose if it differs, or a comment. Compounds with a hit are over-represented: about 4.8% of the library has one in this group of screens.
SMILES,SF-1 act,ERa SRC1 pot,PTK2B oligo ant,ERb SRC1 inh,ERa SRC1 inh,RORA act
O=C(N/C(=C/c1ccco1)C(=O)N1CCCCC1)c1cccs1,x,x,-0.39,x,x,x
Cc1cc(C)cc(N(CC(=O)NCc2ccco2)S(=O)(=O)c2c(C)noc2C)c1,0,102,x,-2,28,18
CC(=O)c1c(C)[nH]c(C(=O)NCCc2cccc(C)c2)c1C,71*,107,0.3,-5,2,17
COC(=O)Cn1cnc2c1c(=O)n(C)c(=O)n2C,x,96,0.62,25,21,x
CC1CCCN(c2ccc(C(=O)NCC3CCCO3)cn2)C1 (configuration not stated),58*,104,2.8,5,-28,28
O=C(NC(NC(=S)Nc1cccc(Cl)c1)C(Cl)(Cl)Cl)OCc1ccccc1 (configuration not stated),x,x,-1.4,x,x,x
CSc1nc2ccc3nc(NC(=O)c4ccccc4)sc3c2s1,x,223*[fluorescence artefact?],x,48,55*[fluorescence artefact?],x
CCOc1ccc(-c2nnn(CC(=O)NCc3ccco3)n2)cc1OCC,x,94,0.41,14,8,x
NC1=NC2(CCCCCC2)n2c(nc3ccccc32)N1,x,26,0.87,-6,65*[fluorescence artefact?],x
CCC(C)N1C(=O)C2C(C(=O)Nc3cccc(OC)c3)C3C=CC2(O3)C1C(=O)NC1CCCCC1C (configuration not stated),-6,105,-0.77,7,3,3
CCOC(=O)C1(Cc2ccc(O)cc2)NC(c2ccco2)C2C(=O)N(c3ccccc3F)C(=O)C21 (configuration not stated),-9,113,0.29,-5,-2,15
O=C(COC(=O)C1CCCN1C(=O)c1cccs1)Nc1ccc2c(c1)OCO2 (configuration not stated),18,70,-0.36,38,52*[fluorescence artefact?],15
CC(C)(C)NS(=O)(=O)c1cccc(S(=O)(=O)c2cccc(S(=O)(=O)NC(C)(C)C)c2)c1,-12,102,x,-9,-6,-14
Cc1cc(C(=O)CNCc2ccco2)c(C)n1-c1ccc(F)cc1,53*,93,0.32,-2,-8,70*
O=C(CCc1ccc(S(=O)(=O)N2CCOCC2)cc1)NCCCN1CCCC1=O,-4,94,0.42,58*[fluorescence artefact?],22,-1
c1ccc(OCCOc2ncnc3ccccc23)cc1,50*,83,0.69,-6,-4,38
CCC(CCC(=O)Nc1ccc(S(N)(=O)=O)cc1)C(=O)O (configuration not stated),x,109,0.31,-6,7,x
COc1ccc(NC(=O)c2noc3c2CCC3)cc1,x,44,0.92,90*[fluorescence artefact?],86*[fluorescence artefact?],x
CC(C)c1nc(N2CCN(C(=O)c3ccccc3)CC2)c(C#N)c2c1COC(C)(C)C2,53*,76,-0.77,-6,3,18
COc1ccc(-n2nnnc2SCC(=O)Nc2ccc3c(c2)OCCO3)cc1OC,1,210*,-0.96,24,36,-7
O=C(Nc1ccc2c(c1)OCO2)c1c(Cl)nc2sccn12,66*,114,-0.76,-4,-2,48
COc1ccc(-c2nnc3sc(-c4ccc(Br)o4)nn23)cc1OC,2,139,x,29,62*,-14
Cc1ccc(-c2cc(C(=O)N3CCN(c4ncccn4)CC3)c3ccccc3n2)cc1,54*,118,-1.1,-6,-3,26
CSc1nc(N)c(C#N)c(-c2ccc(Cl)cc2)c1C#N,-8,255*[fluorescence artefact?],-2.5,34,42,-17
Cc1nc(SCC(=O)Nc2ccc3c(c2)OCO3)c(C#N)c2c1CCCC2,-3,131,-3.2*,10,3,-6
SMILES,SF-1 act,ERa SRC1 pot,PTK2B oligo ant,ERb SRC1 inh,ERa SRC1 inh,RORA act
NC(=O)c1sc2nc(-c3ccco3)ccc2c1N,x,x,-0.08,x,x,x
O=C1N(CCCN2C(=O)C3(OCCO3)c3ccccc32)c2ccccc2C12OCCO2,-15,113,0.44,-6,-12,53*
CCOC(=O)C1CCCN(CC(=O)/C=C2/N(C)c3ccccc3C2(C)C)C1 (configuration not stated),0,103,-0.07,1,-1,3
Nc1cc(-c2ccc(Cl)cc2)nn1S(=O)(=O)c1ccc(Cl)cc1,x,112,x,-2,2,x
O=C/C(=C\Nc1ccccn1)c1nc2cc(Cl)ccc2o1,x,102,-1.2,28,66*[fluorescence artefact?],x
O=C(O)c1ccc(CNCc2c(Cl)cccc2Cl)cc1,x,x,0.25,x,x,x
